Reference: ChEMBL document CHEMBL1151442, “Genetic and phenotypic identification of fusidic acid-resistant mutants with the small-colony-variant phenotype in Staphylococcus aureus” (2007)
≈ marks a conversion by molar mass, not a printed value.

Columns and labels:
Type in all cases: functional
[1] = test system: Staphylococcus aureus; test: Antibacterial activity against kanamycin-resistant Staphylococcus aureus AH369 (SCV-41) harboring Gln115Leu mutation in fusA gene after 18 to 24 hrs by Etest strip assay
Summary of the method: (§1)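 SCVs of a Rifr 8325-4 derivative were selected on LA with KAN at 8, 16 or 24 μg/ml for 48 h at 37°C. They were purified at the same KAN level and screened on LA plus FA 1 μg/ml.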

[2] = test system: Staphylococcus aureus; test: Antibacterial activity against fusidic acid-resistant Staphylococcus aureus AH199 harboring TAA stop codon at nucleotide 241 in rplF gene after 18 to 24 hrs by Etest strip assay
Summary of the method: (§2)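 Mutants of lab strain 8325-4 were selected on LA with FA 2 μg/ml for 48 h at 37°C and purified on selective medium. For the MIC, one colony was suspended in 0.9% NaCl to 0.5 McFarland and swabbed onto Mueller-Hinton agar. An Etest strip was applied and plates were incubated at 37°C for 18–24 h until the lawn was evident.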

[3] = test system: Staphylococcus aureus; test: Antibacterial activity against kanamycin-resistant and fusidic acid-susceptible Staphylococcus aureus AH291 harboring Arg659His mutation in fusA gene after 18 to 24 hrs by Etest strip assay
Summary of the method: (§3)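 Etest MIC: a single colony was suspended in 0.9% NaCl to 0.5 McFarland and swabbed over Mueller-Hinton agar. The strip was applied and plates were incubated at 37°C for 18 to 24 h until an SCV lawn grew.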

[4] = test system: Staphylococcus aureus; test: Antibacterial activity against kanamycin-resistant Staphylococcus aureus AH337 (SCV-9) harboring -1 frameshift mutation at nucleotide 220 in rplF gene after 18 to 24 hrs by Etest strip assay; summary of the method: as §1
[5] = test system: Staphylococcus aureus; test: Antibacterial activity against kanamycin-resistant Staphylococcus aureus AH366 (SCV-38) harboring Pro114His mutation in fusA gene after 18 to 24 hrs by Etest strip assay; summary of the method: as §1
[6] = test system: Staphylococcus aureus; test: Antibacterial activity against kanamycin-resistant and fusidic acid-susceptible Staphylococcus aureus AH297 harboring Ser660Pro mutation in fusA gene after 18 to 24 hrs by Etest strip assay; summary of the method: as §3
[7] = test system: Staphylococcus aureus; test: Antibacterial activity against kanamycin-resistant Staphylococcus aureus AH331 (SCV-3) harboring Arg659His mutation in fusA gene after 18 to 24 hrs by Etest strip assay; summary of the method: as §1
[8] = test system: Staphylococcus aureus; test: Antibacterial activity against fusidic acid-resistant Staphylococcus aureus AH187 harboring His457Tyr mutation in fusA gene after 18 to 24 hrs by Etest strip assay; summary of the method: as §2
[9] = test system: Staphylococcus aureus; test: Antibacterial activity against stationary-phase rifampin-resistant Staphylococcus aureus 8325-4 culture assessed as number of viable colonies at 24 ug/ ml after 48 hrs
Summary of the method: (§4)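 Twenty independent stationary-phase overnight LB cultures of the Rifr 8325-4 derivative were made; 108 cells from each were spread on LA with kanamycin at 8, 16 or 24 μg/ml. Plates were incubated 48 h at 37°C so that slow-growing variants could form visible colonies, and Kanr colonies were counted.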

[10] = test system: Staphylococcus aureus; test: Antibacterial activity against stationary-phase rifampin-resistant Staphylococcus aureus 8325-4 culture assessed as number of viable colonies at 8 ug/ ml after 48 hrs; summary of the method: as §4
[11] = test system: Staphylococcus aureus; test: Antibacterial activity against stationary-phase rifampin-resistant Staphylococcus aureus 8325-4 culture assessed as number of viable colonies at 16 ug/ ml after 48 hrs; summary of the method: as §4

## CC(=O)O[C@H]1C[C@@]2(C)[C@@H](C[C@@H](O)[C@H]3[C@@]4(C)CC[C@@H](O)[C@@H](C)[C@@H]4CC[C@@]32C)/C1=C(\CCC=C(C)C)C(=O)O [FUSIDIC ACID]
[1]
  MIC: 48 µg/mL (≈ 92.9 µM)
[2]
  MIC: 4 µg/mL (≈ 7.74 µM)
[3]
  MIC: 4 µg/mL (≈ 7.74 µM)
[4]
  MIC: 12 µg/mL
[5]
  MIC: 12 µg/mL (≈ 23.2 µM)
[6]
  MIC: 2 µg/mL (≈ 3.87 µM)
[7]
  MIC: 8 µg/mL (≈ 15.5 µM)
[8]
  MIC: 96 µg/mL (≈ 186 µM)

## NC[C@H]1O[C@H](O[C@H]2[C@H](O)[C@@H](O[C@H]3O[C@H](CO)[C@@H](O)[C@H](N)[C@H]3O)[C@H](N)C[C@@H]2N)[C@H](O)[C@@H](O)[C@@H]1O [KANAMYCIN]
[9]
  Activity: 30
[1]
  MIC: 6 µg/mL (≈ 12.4 µM)
[10]
  Activity: 1000
[2]
  MIC: 8 µg/mL (≈ 16.5 µM)
[3]
  MIC: 24 µg/mL (≈ 49.5 µM)
[4]
  MIC: 96 µg/mL
[5]
  MIC: 12 µg/mL (≈ 24.8 µM)
[6]
  MIC: 24 µg/mL (≈ 49.5 µM)
[7]
  MIC: 16 µg/mL (≈ 33 µM)
[11]
  Activity: 200
[8]
  MIC: 3 µg/mL (≈ 6.19 µM)

## CN[C@@H]1[C@H](O[C@H]2[C@H](O[C@H]3[C@H](O)[C@@H](O)[C@H](N=C(N)N)[C@@H](O)[C@@H]3N=C(N)N)O[C@@H](C)[C@]2(O)C=O)O[C@@H](CO)[C@H](O)[C@H]1O [STREPTOMYCIN]
[1]
  MIC: 12 µg/mL (≈ 20.6 µM)
[2]
  MIC: 16 µg/mL (≈ 27.5 µM)
[3]
  MIC: 24 µg/mL (≈ 41.3 µM)
[4]
  MIC: 256 µg/mL
[5]
  MIC: 24 µg/mL (≈ 41.3 µM)
[7]
  MIC: 24 µg/mL (≈ 41.3 µM)
[8]
  MIC: 6 µg/mL (≈ 10.3 µM)
